Legend:
[1] = target: Cathepsin S (Homo sapiens) (UniProt P25774); test: Inhibition of human recombinant cathepsin S using Z-Val-Val-Arg-AMC as substrate at 50 uM preincubated for 10 mins prior to substrate addition measured after 30 mins by fluorescence spectrophotometric analysis relative to control
Cannabinoid receptor 2 = target: T1, Cannabinoid receptor 2 (Rattus norvegicus, UniProt Q9QZN9); test: Displacement of [3H]CP55940 from CB2 receptor in rat spleen homogenate after 90 mins; assay type: tissue-based
T1 sequence (Q9QZN9 whole entry): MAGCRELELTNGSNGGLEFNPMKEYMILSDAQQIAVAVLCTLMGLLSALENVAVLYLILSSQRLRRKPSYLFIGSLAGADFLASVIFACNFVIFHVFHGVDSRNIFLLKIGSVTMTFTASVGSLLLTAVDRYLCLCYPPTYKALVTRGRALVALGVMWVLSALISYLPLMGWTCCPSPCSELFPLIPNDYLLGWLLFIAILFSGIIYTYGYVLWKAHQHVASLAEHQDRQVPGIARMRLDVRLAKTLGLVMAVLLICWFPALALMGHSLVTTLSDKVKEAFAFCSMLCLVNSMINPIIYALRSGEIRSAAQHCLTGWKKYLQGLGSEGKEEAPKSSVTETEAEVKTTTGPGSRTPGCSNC
Procedure, shortened: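 Rat brain (CB1) or spleen (CB2) membranes, homogenized in tris/NaCl/MgCl2 pH 7.4, competed against 0.5 nM [3H]CP55940 in 50 mM Tris-HCl, 2 mM EDTA, 5 mM MgCl2, 0.2 mg/mL BSA, pH 7.4; 90 min incubation. Nonspecific binding with 1 µM WIN (CB1) or 1 µM SR144528 (CB2); triplicates averaged.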

Mus musculus [2] = test: Anticonvulsant activity in ip dosed Swiss albino mouse assessed as protection against picrotoxin-induced seizure administered 30 mins prior to picrotoxin-challenge measured after 0.5 hrs; assay type: functional; settings: read-out: MED
Procedure, shortened: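 Mice, either sex, 20-25 g, given compound i.p. at 30, 100 and 300 mg/kg. Thirty minutes later, picrotoxin 3.15 mg/kg was injected s.c. in 0.01 mL/g body weight. Animals were isolated and watched for 45 min for a threshold convulsion, and protection was scored as its absence. Examined at 0.5 and 4 h. Value reported is the minimum dose active in half or more of the mice (n = 3).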

Rattus norvegicus [3] = species on record: Rattus norvegicus; test: Neuroprotective activity in Wistar rat chronic constriction injury model assessed as inhibition of nitric oxide production in brain after 2 hrs by Griess method relative to control; assay type: functional
Procedure, shortened: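 Wistar rats of either sex (200-250 g) with chronic constriction of the left sciatic nerve. On day 9 post-injury, compound given i.p. in 30% v/v PEG 400; tissue taken 2 h after dosing. Nitrate reduced to nitrite, nitrite measured colorimetrically with Griess reagent against a standard curve. Results expressed as percentage of vehicle-treated control; n = 4.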

Rattus norvegicus [4] = test: Antinociceptive activity in ip dosed Wistar rat partial sciatic nerve ligation model assessed as reversal of mechanical allodynia after 30 mins; assay type: functional; settings: 0.5 h
Procedure, shortened: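 Wistar rats (200–250 g) with nerve injury, compounds i.p. in 30% v/v PEG 400; dose–response curves in each sensory test (spontaneous pain and cold allodynia as paw withdrawal duration; tactile allodynia and hyperalgesia as withdrawal threshold). ED50 linearly interpolated between doses just above and below 50% response; time of peak effect recorded.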

Rattus norvegicus [5] = test: Antinociceptive activity in Wistar rat partial sciatic nerve ligation model assessed as reversal of mechanical allodynia at 100 mg/kg, ip after 120 mins (reference value: 2.9 +/- 0.3%); assay type: functional; settings: route intraperitoneal
Rattus norvegicus [6] = test: Antinociceptive activity in Wistar rat partial sciatic nerve ligation model assessed as reversal of mechanical allodynia at 100 mg/kg, ip after 30 mins (reference value: 2.9 +/- 0.3%); assay type: functional; settings: route intraperitoneal
Rattus norvegicus [7] = test: Antinociceptive activity in Wistar rat chronic constriction injury model assessed as reversal of mechanical allodynia at 100 mg/kg, ip after 60 mins (reference value: 4.9 +/- 1.0%); assay type: functional; settings: route intraperitoneal
Rattus norvegicus [8] = test: Antinociceptive activity in Wistar rat chronic constriction injury model assessed as reversal of mechanical allodynia at 100 mg/kg, ip after 30 mins (reference value: 4.7 +/- 2.1%); assay type: functional; settings: route intraperitoneal
Rattus norvegicus [9] = test: Antinociceptive activity in Wistar rat partial sciatic nerve ligation model assessed as reversal of cold allodynia at 100 mg/kg, ip after 60 mins (reference value: 2.5 +/- 0.3%); assay type: functional; settings: route intraperitoneal
Rattus norvegicus [10] = test: Antinociceptive activity in Wistar rat chronic constriction injury model assessed as reversal of cold allodynia at 100 mg/kg, ip after 60 mins (reference value: 6.3 +/- 1.9%); assay type: functional; settings: route intraperitoneal
Rattus norvegicus [11] = test: Antinociceptive activity in Wistar rat chronic constriction injury model assessed as reversal of cold allodynia at 100 mg/kg, ip after 30 mins (reference value: 0.6 +/- 2.7%); assay type: functional; settings: route intraperitoneal
Rattus norvegicus [12] = test: Antinociceptive activity in Wistar rat partial sciatic nerve ligation model assessed as reversal of tactile allodynia at 100 mg/kg, ip after 60 mins (reference value: 12.5 +/- 1.2%); assay type: functional; settings: route intraperitoneal
Rattus norvegicus [13] = test: Antinociceptive activity in Wistar rat partial sciatic nerve ligation model assessed as reversal of tactile allodynia at 100 mg/kg, ip after 30 mins (reference value: 7.7 +/- 0.7%); assay type: functional; settings: route intraperitoneal
Rattus norvegicus [14] = test: Antinociceptive activity in Wistar rat chronic constriction injury model assessed as reversal of tactile allodynia at 100 mg/kg, ip after 120 mins (reference value: 4.1 +/- 2.1%); assay type: functional; settings: route intraperitoneal
Rattus norvegicus [15] = test: Antinociceptive activity in Wistar rat chronic constriction injury model assessed as reversal of tactile allodynia at 100 mg/kg, ip after 60 mins (reference value: 1.3 +/- 0.3%); assay type: functional; settings: route intraperitoneal
Rattus norvegicus [16] = test: Antinociceptive activity in Wistar rat chronic constriction injury model assessed as reversal of tactile allodynia at 100 mg/kg, ip after 30 mins (reference value: 3.4 +/- 0.8%); assay type: functional; settings: route intraperitoneal
Rattus norvegicus [17] = test: Antinociceptive activity in Wistar rat partial sciatic nerve ligation model assessed as reversal of spontaneous pain response at 100 mg/kg, ip after 30 mins (reference value: 3.2 +/- 0.3%); assay type: functional; settings: route intraperitoneal
Rattus norvegicus [18] = test: Antinociceptive activity in Wistar rat chronic constriction injury model assessed as reversal of spontaneous pain response at 100 mg/kg, ip after 60 mins (reference value: 4.6 +/- 0.6%); assay type: functional; settings: route intraperitoneal
Mus musculus [19] = test: Antinociceptive activity in Swiss albino mouse assessed as inhibition of formalin-induced flinching at 100 mg/kg administered 30 mins prior to test measured for 10 to 30 mins relative to control; assay type: functional
Mus musculus [20] = test: Antinociceptive activity in Swiss albino mouse assessed as inhibition of acetic acid-induced writhing at 100 mg/kg administered 30 mins prior to acetic acid-challenge measured for 30 mins relative to control; assay type: functional
Procedure, shortened: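 Swiss albino mice (20–25 g, either sex); writhing induced by i.p. 0.1 mL of 2.0% v/v acetic acid given half an hour after test compound dosing.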

Mus musculus [21] = test: Neurotoxicity in Swiss albino mouse assessed as minimal motor impairment at 300 mg/kg after 4 hrs by rotarod test; assay type: toxicity, organism-based; set-up: dose 300 mg/kg; settings: in vivo
Procedure, shortened: (§1)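 Swiss albino mice of either sex, 20-25 g, dosed at 30, 100 and 300 mg/kg, three per group. Minimal motor impairment scored by rotarod at 0.5 and 4.0 h after dosing. Reported value is the lowest dose giving impairment in half or more of the mice.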

Mus musculus [22] = test: Neurotoxicity in Swiss albino mouse assessed as minimal motor impairment at 300 mg/kg after 0.5 hrs by rotarod test; assay type: toxicity, organism-based; set-up: dose 300 mg/kg; settings: in vivo; procedure, shortened: as §1

Chain of Cathepsin S (Homo sapiens) (P25774 115-331 limits assumed): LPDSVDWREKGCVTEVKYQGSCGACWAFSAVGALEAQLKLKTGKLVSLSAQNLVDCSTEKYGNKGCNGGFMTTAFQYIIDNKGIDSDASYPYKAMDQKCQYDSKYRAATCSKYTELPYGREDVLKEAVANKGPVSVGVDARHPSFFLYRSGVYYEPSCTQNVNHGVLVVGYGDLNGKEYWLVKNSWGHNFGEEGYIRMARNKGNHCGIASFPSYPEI

SMILES	inhibition [1]	IC50 (Cannabinoid receptor 2)	minimal effective dose (Mus musculus [2])	inhibition (INH) (Rattus norvegicus [3])	ED50 (Rattus norvegicus [4])	Activity (Rattus norvegicus [5])	Activity (Rattus norvegicus [6])	Activity (Rattus norvegicus [7])	Activity (Rattus norvegicus [8])	Activity (Rattus norvegicus [9])	Activity (Rattus norvegicus [10])	Activity (Rattus norvegicus [11])	Activity (Rattus norvegicus [12])	Activity (Rattus norvegicus [13])	Activity (Rattus norvegicus [14])	Activity (Rattus norvegicus [15])	Activity (Rattus norvegicus [16])	Activity (Rattus norvegicus [17])	Activity (Rattus norvegicus [18])	inhibition in vivo at 100 mg/kg (Mus musculus [19])	also measured
CCN1CCc2c(c(C(C)(C)C)nn2C(=O)Nc2ccc(Br)cc2)C1	39.9%	> 1000 nM	100 mg/kg	16.4%	29 mg/kg	41.1%	59.8%	66%	81.9%	50.6%	65%	73%	44.9%	61.6%	50.5%	58.2%	66.7%	90.4%	85.9%	72.1%	inhibition in vivo at 100 mg/kg (Mus musculus [20]): 72.8%; Activity (Mus musculus [21]): Non-toxic; Activity (Mus musculus [22]): Non-toxic
CCN1CCc2c(c(C(C)(C)C)nn2C(=O)Nc2ccc(C)cc2C)C1	12.1%	> 1000 nM	300 mg/kg	12.5%	31.8 mg/kg	46.3%	62.3%	80%	93.8%	52.7%	50.4%	53.9%	50.4%	61.6%	58%	54.5%	69.7%	89.9%	90.9%	59.9%	inhibition in vivo at 100 mg/kg (Mus musculus [20]): 71.1%; Activity (Mus musculus [21]): Non-toxic; Activity (Mus musculus [22]): Non-toxic
CCN1CCc2c(c(C(C)(C)C)nn2C(=O)Nc2c(C)cccc2C)C1	34.1%	> 1000 nM	100 mg/kg	15.3%	23.6 mg/kg	50%	95.5%	84.4%	69.4%	56%	61.2%	61.4%	61.6%	89.4%	69.7%	54.5%	90.1%	93.9%	90.7%	68%	inhibition in vivo at 100 mg/kg (Mus musculus [20]): 73.7%; Activity (Mus musculus [21]): Non-toxic; Activity (Mus musculus [22]): Non-toxic

Reference: ChEMBL document CHEMBL2412964, “Discovery of novel tetrahydro-pyrazolo [4,3-c] pyridines for the treatment of neuropathic pain: synthesis and neuropharmacology” (Eur J Med Chem, 2013)
